The record followed here is ChEMBL document CHEMBL5032492, “Aminoalkoxycarbonyloxymethyl Ether Prodrugs with a pH-Triggered Release Mechanism: A Case Study Improving the Solubility, Bioavailability, and Efficacy of Antimalarial 4(1H)-Quinolones with Single Dose Cures” (J Med Chem, 2021).

The test system of series [1] is Plasmodium falciparum. The series can be described thus: Antimalarial activity against chloroquine and pyrimethamine resistant Plasmodium falciparum W2 infected in human erythrocytes assessed as reduction in parasite growth incubated for 48 hrs followed by addition of [3H]-hypoxanthine and measured after 24 hrs by Topcount liquid scintillation counting method. The series is classed as functional, organism-based. The settings on record: W2, Erythrocyte.

The test system of series [2] is Plasmodium falciparum. Description: Antimalarial activity against chloroquine, pyrimethamine, mefloquine and atovaquone- resistant Plasmodium falciparum TM90-C2B infected in human erythrocytes assessed as reduction in parasite growth incubated for 48 hrs followed by addition of [3H]-hypoxanthine and measured after 24 hrs by Topcount liquid scintillation counting method. It is filed as functional, organism-based. The settings on record: Erythrocyte.

The nature of series [3]: Aqueous solubility of compound at pH 7.4. The series is classed as physicochemical. The settings on record: buffer.
Series [4] is described as follows: Aqueous solubility of compound at pH 2.4. The settings on record: buffer.
In series [5] the test system is Plasmodium berghei. The series can be described thus: In vivo antimalarial activity against blood stage Plasmodium berghei transfected with GFP infected in BALB/c mouse assessed as supression of parasitemia at 10 mg/kg, po administered once daily starting from day 3 to 5 post infection and measured at day 6 by Giemsa staining based flow cytometric analysis relative to control. The series is classed as functional. The method in brief: (§1)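 Female BALB/c mice, 4–6 weeks old, five per group, were infected intraperitoneally with 2 × 10^6 P. berghei-GFP-infected red cells. Oral doses of 10 or 50 mg/kg in 0.5% aqueous HEC were given once daily on days 3–5 PI; prodrugs were suspended about 1 min before dosing. Parasitemia was measured by flow cytometry and Giemsa smears. Day-6 percent suppression was calculated versus untreated controls, with Welch-corrected t test.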
For orientation: In flow cytometry, cells or beads pass a laser one at a time.

In series [6] the test system is Plasmodium berghei. Description: In vivo antimalarial activity against blood stage Plasmodium berghei transfected with GFP infected in BALB/c mouse assessed as supression of parasitemia at 50 mg/kg, po administered once daily starting from day 3 to 5 post infection and measured at day 6 by Giemsa staining based flow cytometric analysis relative to control. It is filed as functional. An outline of the steps:
as §1

The nature of series [7]: Toxicity in BALB/c mouse infected with blood stage Plasmodium berghei assessed as weight loss at up to at 50 mg/kg, po administered once daily starting from day 3 to 5 post infection and measured on day 6. It is filed as organism-based. The settings on record: in vivo. The method in brief: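 P. berghei-infected BALB/c mice were dosed orally once daily on days 3–5 PI in 0.5% aqueous HEC, at doses up to 50 mg/kg. Body weight of treated animals was monitored for loss.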

For series [8], the system named is Plasmodium berghei. Description: In vivo antimalarial activity against blood stage Plasmodium berghei transfected with GFP infected in BALB/c mouse assessed as supression of parasitemia at 10 mg/kg, po administered as single dose on 3 days post infection and measured on day 6 by Giemsa staining based flow cytometric analysis relative to control. It is filed as functional. An outline of the steps: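 Female BALB/c mice, 4–6 weeks old, five per dose group, were infected intraperitoneally with 2 × 10^6 P. berghei-GFP-infected red cells. Each received one oral dose on day 3 PI in 0.5% aqueous HEC; doses ranged 0.01–10 mg/kg. Parasitemia was measured from tail blood by flow cytometry and Giemsa smears. Percent suppression on day 6 PI was calculated versus untreated infected controls, with Welch-corrected unpaired t test.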

The nature of series [9]: Cmax in BALB/c mouse at 3 mg/kg, po. The settings on record: in vivo. It is filed as ADME, organism-based. Details: route oral, dose 3 mg/kg. The method in brief:
(§2)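 Single oral dose in mice, formulated in 0.5% aqueous HEC; doses of 3, 10 or 50 mg/kg. The parent 4(1H)-quinolone was quantified in plasma over time after dosing, with a lower limit of quantification of 1 nM. PK parameters were derived from the plasma concentration profiles.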

A short description of series [10]: Cmax in BALB/c mouse at 10 mg/kg, po. It is filed as ADME, organism-based. Details: route oral, dose 10 mg/kg. The settings on record: in vivo. The method in brief: as §2
Series [11] in a line: Tmax in BALB/c mouse at 3 mg/kg, po. It is filed as ADME, organism-based. The settings on record: in vivo. An outline of the steps:
as §2

Series [12] can be described thus: Tmax in BALB/c mouse at 10 mg/kg, po. The settings on record: in vivo. It is filed as ADME, organism-based. The method in brief:
as §2

Series [13] can be described thus: AUC (0 to 24 hrs) in BALB/c mouse at 3 mg/kg, po. The settings on record: in vivo. The series is classed as ADME, organism-based. Details: time < 24 hr, route oral, dose 3 mg/kg. An outline of the steps:
as §2

Series [14] is described as follows: AUC (0 to 24 hrs) in BALB/c mouse at 10 mg/kg, po. Details: time < 24 hr, route oral, dose 10 mg/kg. The series is classed as ADME, organism-based. The settings on record: in vivo. An outline of the steps:
as §2

Series [15] in a line: Volume of distribution in BALB/c mouse at 3 mg/kg, po. It is filed as ADME, organism-based. The settings on record: in vivo. The method in brief:
as §2

Series [16] is described as follows: Volume of distribution in BALB/c mouse at 10 mg/kg, po. The series is classed as ADME, organism-based. The settings on record: in vivo. The method in brief:
as §2

Series [17] can be described thus: Clearance in BALB/c mouse at 3 mg/kg, po. It is filed as ADME, organism-based. The settings on record: in vivo. The method in brief:
as §2

The nature of series [18]: Clearance in BALB/c mouse at 10 mg/kg, po. It is filed as ADME, organism-based. The settings on record: in vivo. The method in brief:
as §2

Series [19] is described as follows: Apparent half life in BALB/c mouse at 3 mg/kg, po. It is filed as ADME, organism-based. The settings on record: in vivo, read-out: t1/2(app) (converted). The method in brief: as §2
Series [20] in a line: Apparent half life in BALB/c mouse at 10 mg/kg, po. It is filed as ADME, organism-based. The settings on record: in vivo, read-out: t1/2(app) (converted). The method in brief: as §2
The nature of series [21]: Solubility of the compound in 0.5% hydroxyethylcellulose.
Series [22] is described as follows: Cmax in BALB/c mouse at 50 mg/kg, po. It is filed as ADME, organism-based. Details: route oral, dose 50 mg/kg. The settings on record: in vivo. An outline of the steps: as §2
A short description of series [23]: Tmax in BALB/c mouse at 50 mg/kg, po. The series is classed as ADME, organism-based. The settings on record: in vivo. An outline of the steps:
as §2

Series [24] is described as follows: AUC (0 to 24 hrs) in BALB/c mouse at 50 mg/kg, po. It is filed as ADME, organism-based. Details: time < 24 hr, route oral, dose 50 mg/kg. The settings on record: in vivo. The method in brief:
as §2

Series [25] in a line: Volume of distribution in BALB/c mouse at 50 mg/kg, po. It is filed as ADME, organism-based. The settings on record: in vivo. The method in brief:
as §2

Series [26] in a line: Clearance in BALB/c mouse at 50 mg/kg, po. It is filed as ADME, organism-based. The settings on record: in vivo. An outline of the steps:
as §2

Series [27] is described as follows: Apparent half life in BALB/c mouse at 50 mg/kg, po. It is filed as ADME, organism-based. The settings on record: in vivo, read-out: t1/2(app) (converted). The method in brief: as §2

Converted amounts (≈) assume the structure as drawn. The source made the active and inactive calls. The calls are words filed in the database; no cut-off is given here.

Broadly, the EC50 is the concentration giving half of the maximal effect. By solubility is commonly meant the concentration that dissolves in the medium under given conditions. The low end stands for little dissolved substance, the high end for much dissolved substance. As to `CCOC(=O)Oc1c(-c2ccccc2C)c(C)nc2cc(OC)c(Cl)cc12`, the half-maximal effective concentration (EC50) in [1] is 170 nM; in series [2], 126 nM. The compound further yielded a solubility in [3] below 1 µM.

With `COc1cc2[nH]c(C)c(-c3ccccc3C)c(=O)c2cc1Cl`, the concentration for a half-maximal effect (EC50) was 21.9 nM in series [1] and 38 nM in series [2]. In series [4], the solubility is 6.9 µM (≈ 2.17 µg/mL). Further, the Activity in [5] is 29%; in series [6], 28%; in [7], “Non-Toxic”.

As to `NC(=O)N1c2ccccc2C=Cc2ccccc21` [CARBAMAZEPINE], the solubility in [3] is 95 µM (≈ 22.4 µg/mL); in [4] it was 100 µM (≈ 23.6 µg/mL).

The term Cmax denotes the maximum level reached in the sampled fluid or tissue. One may read the Tmax as the time at which the peak concentration occurs. The term AUC denotes the area under the concentration-time curve, a measure of exposure. Low values mean less exposure, high ones more exposure. In the case of `COc1cc2[nH]c(C)c(-c3ccc(Oc4ccc(OC(F)(F)F)cc4)cc3F)c(=O)c2cc1Cl`, the Activity in [8] (time 3 day) is below 1%. The outcome in [8] (time 3.0 day) was inactive. Moreover, the highest concentration (Cmax) in series [9] was determined as 310 nM; in series [10] it was 460 nM. For the same compound, the Tmax is 4 h in [11] and 8 h in series [12]. The area under the curve (AUC) amounted to 228 µmol·min/L in series [13] and 580 µmol·min/L in series [14]. Besides, the Vd turned out to be 19.6 L/kg in [15] and 44 L/kg in series [16]. In addition, the clearance came to 26.6 mL/min/kg in series [17] and 34.9 mL/min/kg in series [18]. The half-life is 510 min in [19] and 870 min in [20].

On to `O=C1C(O)=C([C@H]2CC[C@H](c3ccc(Cl)cc3)CC2)C(=O)c2ccccc21` [ATOVAQUONE], for which, in series [2], the EC50 is 18200 nM.

Compound `CNCCOC(=O)OCOc1c(-c2ccc(C(F)(F)F)cc2)c(C)nc2cc(OC)c(Cl)cc12.Cl` showed a solubility in [21] above 5.6 mM. Further, the Activity in series [5] came to 75%; in series [6], 96%. In series [22], the highest level (Cmax) was 12 µM. The Tmax in series [23] was 4 h. This compound registered an exposure (AUC) in series [24] of 8031 µmol·min/L. In [25], this compound had a Vd of 7.8 L/kg. Besides, in series [26], the clearance came out at 11.6 mL/min/kg. Besides, the half-life in [27] was 462 min.

Consider `COc1cc2nc(C)c(-c3ccccc3C)c(OC(=O)N3CCCC3)c2cc1Cl`, for which the 50% effective concentration (EC50) in [1] was above 2290 nM; in [2] it was above 3550 nM.

`CNCCOC(=O)OCOc1c(-c2ccccc2C)c(C)nc2cc(OC)c(Cl)cc12.Cl`: the values for the EC50 in [1] and in series [2] were 219 nM and 107 nM, respectively. For the same compound, the solubility in series [4] was above 100 µM; in series [21], above 21 mM. The results for the Activity in series [5] and in series [6] were 71% and 46%, respectively.

As for `CCC(=O)Oc1c(-c2ccccc2C)c(C)nc2cc(OC)c(Cl)cc12`, the 50% effective concentration (EC50) in [1] and in series [2] was 63.1 nM in each case.
